# Where two headings read alike, the source gives them in different places.
# Experiments:
# [1] = Cytostatic activity, inhibition of cell growth; type: cell-based, human; settings: human, HEL cells, Cytotoxicity Cell growth (CC50), Table 3
# HSV-1 TK– = experiment: Virus-induced cytopathicity, TK– HSV-1 KOS ACVr in HEL cells; type: cell-based, herpes simplex virus type 1; settings: read-out: Antiviral activity EC50 HSV-1 TK–
# HEL cells [2] = experiment: Cytotoxicity, alteration of cell morphology; type: cell-based, human
# HSV-2 = experiment: Virus-induced cytopathicity, HSV-2; type: cell-based, herpes simplex virus type 2; settings: read-out: Antiviral activity EC50 HSV-2
# Vaccinia virus = experiment: microbe, parasite or virus in culture; type: cell-based; settings: for EC50: read-out: Antiviral activity EC50 Vaccinia virus
# HSV-1 = experiment: Virus-induced cytopathicity, HSV-1; type: cell-based, herpes simplex virus type 1; settings: read-out: Antiviral activity EC50 HSV-1; Table 4; HEL cells
# herpesviruses = experiment: organism not typed; type: cell-based; settings: for EC50: HEL
# HCMV DNA pol = molecular target: T1, HCMV DNA pol (Human cytomegalovirus, UniProt P08546); experiment: DNA polymerase inhibition, HCMV DNA pol; type: biochemical; settings: IC50 HCMV DNA pol dGTP, calf thymus DNA, radiolabeled [3H]dGTP
# T1 sequence (P08546 1-1242): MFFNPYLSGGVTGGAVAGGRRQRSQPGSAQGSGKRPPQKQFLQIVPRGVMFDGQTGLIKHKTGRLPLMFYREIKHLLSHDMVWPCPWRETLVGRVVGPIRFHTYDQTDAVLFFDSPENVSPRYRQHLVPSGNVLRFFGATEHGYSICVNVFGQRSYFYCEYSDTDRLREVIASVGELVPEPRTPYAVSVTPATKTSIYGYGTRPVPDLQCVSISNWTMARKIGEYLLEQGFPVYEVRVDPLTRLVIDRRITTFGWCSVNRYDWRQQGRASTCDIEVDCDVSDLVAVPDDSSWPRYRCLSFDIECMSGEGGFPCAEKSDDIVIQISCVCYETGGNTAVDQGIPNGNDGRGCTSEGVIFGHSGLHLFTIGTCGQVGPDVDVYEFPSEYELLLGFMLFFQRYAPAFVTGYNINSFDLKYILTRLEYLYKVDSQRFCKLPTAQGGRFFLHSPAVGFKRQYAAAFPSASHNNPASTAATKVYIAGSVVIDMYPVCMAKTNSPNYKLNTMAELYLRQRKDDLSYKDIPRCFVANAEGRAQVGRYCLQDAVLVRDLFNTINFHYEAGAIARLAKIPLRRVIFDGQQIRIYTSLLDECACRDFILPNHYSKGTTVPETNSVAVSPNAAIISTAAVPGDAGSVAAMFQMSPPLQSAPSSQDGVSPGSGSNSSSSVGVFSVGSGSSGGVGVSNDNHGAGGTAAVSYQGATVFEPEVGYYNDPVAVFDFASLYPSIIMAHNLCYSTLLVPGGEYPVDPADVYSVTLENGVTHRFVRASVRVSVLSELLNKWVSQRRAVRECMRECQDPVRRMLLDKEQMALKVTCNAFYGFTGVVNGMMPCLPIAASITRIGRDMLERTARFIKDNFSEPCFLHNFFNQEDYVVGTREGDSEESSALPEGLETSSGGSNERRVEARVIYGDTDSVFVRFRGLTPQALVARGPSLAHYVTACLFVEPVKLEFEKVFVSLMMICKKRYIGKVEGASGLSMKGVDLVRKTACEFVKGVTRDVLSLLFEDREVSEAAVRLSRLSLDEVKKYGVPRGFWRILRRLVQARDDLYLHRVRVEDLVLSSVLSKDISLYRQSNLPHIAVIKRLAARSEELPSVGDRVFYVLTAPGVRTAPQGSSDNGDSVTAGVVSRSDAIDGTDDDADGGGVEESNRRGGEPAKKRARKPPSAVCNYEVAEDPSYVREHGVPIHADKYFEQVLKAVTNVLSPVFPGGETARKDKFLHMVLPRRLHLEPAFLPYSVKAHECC
# Outline: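 Recombinant or source enzyme not specified. HCMV DNA polymerase reaction uses activated calf thymus DNA as template/primer, 100 uM of each of three unlabeled dNTPs, and 0.5 uM rate-limiting tritium-labeled dNTP ([3H]dGTP or [3H]dTTP, as competitive substrate). The diphosphate form of the test compound is added in serial dilutions, up to 100 uM.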
# HSV = experiment: Antiviral activity against HSV; type: cell-based, herpes simplex virus; settings: HEL
# HCMV AD-169 strain = experiment: Virus-induced cytopathic effect, HCMV AD-169 strain in HEL cells; type: cell-based, human cytomegalovirus
# HSV-1 mutant viruses = type: cell-based, herpes simplex virus type 1; settings: Figure 2
# Outline: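 HSV-1 TK and DNA polymerase mutants were derived from the reference KOS strain and tested by CPE reduction. Confluent HEL cultures in 96-well plates were infected and incubated with varying test compound concentrations. Cytopathicity was scored once it was complete in untreated infected controls. […] Fold-resistance is EC50 mutant divided by EC50 wild-type KOS. Reference antiherpetic drugs were run alongside.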
# HCMV Davis strain = experiment: Virus-induced cytopathic effect, HCMV Davis strain in HEL cells; type: cell-based, human cytomegalovirus
# TK– VZV 07-1 strain = type: cell-based, varicella-zoster virus
# TK+ VZV OKA strain = type: cell-based, varicella-zoster virus
# HEL cells [3] = experiment: Cytostatic activity, inhibition of cell growth; type: cell-based, human
# [4] = read-out: EC50 values, replication of HSV-1, HSV-2 and TK-HSV-1 (range)
# [5] = read-out: EC50 against VZV, HCMV, HSV-1, HSV-2, and Vaccinia virus (range)
molecule,measurement,setting,value
"O=c1[nH]c(=O)n([C@H]2C[C@H](O)[C@@H](CO)O2)cc1/C=C/Br [Brivudin, brivudin, reference compound]",CC50 at 3 days,[1],168 ± 41 µM
same,EC50,HSV-1 TK–,50 µM
same,Cytotoxicity Cell morphology (MCC),HEL cells [2]; Table 1,>300 μM
same,Cytotoxicity Cell morphology (MCC),HEL cells [2]; Table 2,>250 μM
same,Cytotoxicity Cell morphology (MCC),HEL cells [2]; Table 3,≥300 μM
same,EC50,"HSV-2; Human alphaherpesvirus 2, HEL",112 ± 37 µM
"O=c1[nH]c(=O)c2ncn(C[C@@H](CF)OCP(=O)(O)O)c2[nH]1 [Compound 8, (S)-(((1–(2,6-Dioxo-1,2,3,6-tetrahydro-9H-purin-9-yl)-3-fluoropropan-2-yl)oxy)methyl)phosphonic acid]",EC50,"Vaccinia virus; Orthopoxvirus vaccinia, HEL",> 329 µM
same,Cytotoxicity Cell morphology (MCC),HEL cells [2]; Table 1,>329 μM
"4,4,5,5,6,6,7,7,8,8,9,9,10,10,11,11,11-Heptadecafluoroundecyl hydrogen ((2–(2,6-dioxo-1,2,3,6-tetrahydro-9H-purin-9-yl)ethoxy)methyl)phosphonate [Compound 19]",EC50,"HSV-1 TK–; Table 4, HEL cells",> 100 µM
same,EC50,Vaccinia virus,> 100 µM
same,EC50,HSV-1,> 100 µM
same,Cytotoxicity Cell morphology (MCC),HEL cells [2]; Table 3,≥100 μM
same,Cytotoxicity Cell morphology (MCC),HEL cells [2]; Table 4,>100 μM
same,EC50,"HSV-2; Table 4, HEL cells",> 100 µM
same,anti-herpesvirus activity (in words),herpesviruses,did not display any potent anti-herpesvirus activity
"O=c1nc(NC2CC2)c2ncn(CCOCP(=O)(O)O)c2[nH]1 [Compound 17, ((2–(6-(Cyclopropylamino)-2-oxo-2,3-dihydro-9H-purin-9-yl)ethoxy)methyl)phosphonic acid]",EC50,"Vaccinia virus; Orthopoxvirus vaccinia, HEL",> 100 µM
same,Cytotoxicity Cell morphology (MCC),HEL cells [2]; Table 3,>100 μM
same,activity in all assays (in words),herpesviruses,completely inactive in all assays
"Nc1nc2c(ncn2COCCOP(=O)(O)OP(=O)(O)OP(=O)(O)O)c(=O)[nH]1 [ACV-TP, acyclovir triphosphate]",IC50,HCMV DNA pol,0.77 ± 0.04 µM
"Nc1ccn(C[C@@H](CO)OCP(=O)(O)O)c(=O)n1 [Cidofovir, cidofovir]",CC50 at 3 days,[1],170 ± 61 µM
"O=c1[nH]c(=O)c2ncn(C[C@H](CF)OCP(=O)(O)O)c2[nH]1 [Compound 7, (R)-(((1–(2,6-Dioxo-1,2,3,6-tetrahydro-9H-purin-9-yl)-3-fluoropropan-2-yl)oxy)methyl)phosphonic acid]",EC50,"Vaccinia virus; Orthopoxvirus vaccinia, HEL",> 313 µM
same,Cytotoxicity Cell morphology (MCC),HEL cells [2]; Table 1,>313 μM
"C[C@H](Cn1cnc2c(=O)[nH]c(=O)[nH]c21)OCP(=O)(O)O [Compound 9, (R)-(((1–(2,6-Dioxo-1,2,3,6-tetrahydro-9H-purin-9-yl)propan-2-yl)oxy)methyl)phosphonic acid]",EC50,"Vaccinia virus; Orthopoxvirus vaccinia, HEL",> 100 µM
same,Cytotoxicity Cell morphology (MCC),HEL cells [2]; Table 1,>100 μM
"O=c1[nH]c(=O)c2ncn(C[C@@H](CO)OCP(=O)(O)O)c2[nH]1 [Compound 6, (S)-(((1–(2,6-Dioxo-1,2,3,6-tetrahydro-9H-purin-9-yl)-3-hydroxypropan-2-yl)oxy)methyl) phosphonic acid]",EC50,"Vaccinia virus; Orthopoxvirus vaccinia, HEL",39 ± 27 µM
same,Cytotoxicity Cell morphology (MCC),HEL cells [2]; Table 1,>300 μM
same,Cytotoxicity Cell morphology (MCC),HEL cells [2]; Table 2,>100 μM
same,EC50,HSV; [4],16 to 39 µM
same,anti-herpesvirus activity (in words),herpesviruses,able to inhibit the replication of herpesviruses
same,EC50,herpesviruses; [5],17 to 43 µM
"O=c1[nH]c(=O)c2ncn(CCOCP(=O)(O)O)c2[nH]1 [Compound 4, ((2–(2,6-Dioxo-1,2,3,6-tetrahydro-9H-purin-9-yl)ethoxy)methyl)phosphonic acid]",selectivity index (ratio CC50/EC50),HCMV AD-169 strain,11
same,Antiviral activity EC50 Vaccinia virus,Vaccinia virus,lacked activity
same,EC50,"Vaccinia virus; Orthopoxvirus vaccinia, HEL",> 345 µM
same,change of EC50 for DNA polymerase mutant viruses,"HSV-1 mutant viruses; HSV-1 DNA polymerase mutants, same magnitude as adefovir",increase in the EC50
same,activity against viruses bearing mutations in the viral TK,HSV-1 mutant viruses; HSV-1 TK mutants,remained active
same,Cytotoxicity Cell morphology (MCC),HEL cells [2]; Table 1,>345 μM
same,selectivity index (ratio CC50/EC50),HCMV Davis strain,13
same,selectivity index (ratio CC50/EC50),TK– VZV 07-1 strain,24
same,selectivity index (ratio CC50/EC50),TK+ VZV OKA strain,42
same,EC50,HSV; [4],16 to 39 µM
same,anti-herpesvirus activity (in words),herpesviruses,able to inhibit the replication of herpesviruses
same,EC50,"herpesviruses; read-out: EC50 values against VZV, HCMV, HSV-1, and HSV-2 (range)",2.6 to 25.6 µM
"Nc1nc2c(ncn2COCCO)c(=O)[nH]1 [Acyclovir, acyclovir, reference compound]",EC50,"Vaccinia virus; Orthopoxvirus vaccinia, HEL",> 250 µM
same,Cytotoxicity Cell morphology (MCC),HEL cells [2]; Table 2,>250 μM
"CCCCCCCCCCCCCCCCOCCCOP(=O)(O)COCCn1cnc2c(=O)[nH]c(=O)[nH]c21 [Compound 18, 3-(Hexadecyloxy)propyl hydrogen ((2–(2,6-dioxo-1,2,3,6-tetrahydro-9H-purin-9-yl)ethoxy)methyl)phosphonate]",increase in cytostatic activity versus parent compound 4,HEL cells [3],11 fold
same,EC50,"Vaccinia virus; Orthopoxvirus vaccinia, HEL",> 100 µM
same,Cytotoxicity Cell morphology (MCC),HEL cells [2]; Table 3,100 μM
same,Cytotoxicity Cell morphology (MCC),HEL cells [2]; Table 4,>100 μM
same,EC50,HSV; read-out: EC50 values against HSV-1 and HSV-2 (range),1.8 to 4 µM
"Nc1nc(O)c2ncn(COC(CO)CO)c2n1 [Ganciclovir, ganciclovir, reference compound]",CC50 at 3 days,[1],≥ 317 µM
same,EC50,"Vaccinia virus; Orthopoxvirus vaccinia, HEL",> 100 µM
same,Cytotoxicity Cell morphology (MCC),HEL cells [2]; Table 2,>100 μM
"O=c1[nH]c(=O)c2ncn(CC(CO)OCP(=O)(O)O)c2[nH]1 (racemic) [Compound 5, (RS)-(((1–(2,6-Dioxo-1,2,3,6-tetrahydro-9H-purin-9-yl)-3-hydroxypropan-2-yl)oxy)methyl)phosphonic acid]",EC50,"Vaccinia virus; Orthopoxvirus vaccinia, HEL",39 ± 27 µM
same,Cytotoxicity Cell morphology (MCC),HEL cells [2]; Table 1,≥300 μM
same,Cytotoxicity Cell morphology (MCC),HEL cells [2]; Table 2,>100 μM
same,EC50,HSV; [4],16 to 39 µM
same,anti-herpesvirus activity (in words),herpesviruses,able to inhibit the replication of herpesviruses
same,EC50,herpesviruses; [5],17 to 43 µM

# Source: paper PMC6287304 (Antiviral Chemistry & Chemotherapy, 2018)
